Compound activity from PubChem.
HSF1 activator = increases HSF-1 driven luciferase reporter signal; actives 1.7% (n = 300,000); NIH3T3-HGL HSF-1 luciferase reporter, MG132, 8 h; 100% = twice DMSO control signal; activation, % at 9 µM; AID 504408;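 active = mean replicate activation of at least 50% with a set share of replicates each reaching 50%; inconclusive = only one of those two conditions met; inactive = mean below 50% and too few replicates reaching it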
HSF1 inhib = HSF1 inhibition | NIH3T3-HGL HSE-luciferase, MG132-induced, luminescence 8 h; hits give low values | activity change, negative = inhibition, % at 7.5 µM (by protocol) | actives 0.77% (n = 300,000);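 active = more than half of replicate wells show activity change below -50%, luminescence cut by over half; inconclusive = some wells, but at most half, below -50%; inactive = no replicate well below -50%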;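 note: luciferase reports HSF-1 transcriptional activity via heat shock element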
Hep lipid drop = modulators of hepatic lipid droplet formation; inhibition, % at 6.5 µM; AML12 mouse hepatocytes, oleate lipid droplets, BODIPY imaging; actives 0.4% (n = 240,000);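 active = lipid droplet intensity inhibited by at least 50%, with more than 500 cells counted; inconclusive = wells with under 300 cells, treated as cytotoxic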
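Assay system: AML12 hepatocytes (mouse) / Also added: 100 µM oleic acid challenge / Times: overnight treatment with compound plus oleate / Detection: high-content imaging of BODIPY-stained droplets and DAPI nuclei / Evaluation: % inhibition of lipid droplet signal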
CHT allo act = human CHT allosteric activation | actives 0.49% (n = 310,000) | CHT-expressing cells, membrane potential dye, choline EC20; hits give high values; LV-AA mutant CHT in HEK293 cells | B-score at 10 µM | Q9GZV3 | AID 488977;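 active = initial fluorescence not abnormally high and integrated response B-score, plate-corrected, over 3 SD above library mean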
CHT inh = inhibits the human high affinity choline transporter; Q9GZV3; B-score at 10 µM; actives 0.86% (n = 310,000); AID 488975; CHT-expressing cells, membrane potential dye, choline response; hits give low values;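 active = B-score over 3 SD under the library average, and starting fluorescence ratio not unusually high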;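 note: choline stimulus applied at its EC90 after an EC20 pre-addition; B-score computed on integrated fluorescence ratio after choline addition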
PHOSPHO1 inh = blocks human PHOSPHO1 phosphatase activity; inhibition, % at 13.3 µM; Q8TCT1; recombinant PHOSPHO1, absorbance phosphatase assay; actives 1.1% (n = 290,000); in the data active = inhibition above about 60%
Target sequence (Q8TCT1 whole entry, looked up): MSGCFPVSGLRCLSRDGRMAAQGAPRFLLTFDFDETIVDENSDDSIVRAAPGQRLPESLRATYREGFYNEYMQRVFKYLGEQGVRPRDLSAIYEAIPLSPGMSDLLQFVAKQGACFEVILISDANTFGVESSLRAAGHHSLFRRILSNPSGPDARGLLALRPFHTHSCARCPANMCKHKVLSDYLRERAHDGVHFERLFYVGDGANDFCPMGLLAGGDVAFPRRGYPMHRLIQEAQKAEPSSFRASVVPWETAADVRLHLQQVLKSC
Each line names hits and unclear results; the compound was inactive in the other large screens. The list is not random: actives were taken first. Their share in the collection is about 4.9%.

CCOC(=O)c1c(NC(=O)CSc2nnc(-c3c[nH]c4ccccc34)n2CCOC)sc2c1CCCC2	none
COC(=O)C1=C(C)OC(N)=C(C#N)C1c1ccccc1 (configuration not stated)	none
COc1cc(OC)c(OC)cc1CN(C)CCc1ccccn1	HSF1 activator 74
COc1ccc(-c2nc(=S)[nH][nH]2)cc1OC	none
Oc1ccccc1/C=N/NC(=S)NC1CC2CCC1C2 (configuration not stated)	none
COCCN(CC(=O)NC1CCCCC1)C(=O)/C=C/C(=O)c1ccc(OC)cc1O	HSF1 inhib -83 (no result: CHT allo act, CHT inh)
CCCCCC(=O)Nc1nc(C)c(-c2csc(Nc3cc(Cl)ccc3OC)n2)s1	PHOSPHO1 inh 89 (no result: Hep lipid drop)
Cn1c(NCc2c(O)ccc3ccccc23)nc2ccccc21	none
O=C(C1CCN(S(=O)(=O)N2CCC3(CC2)OCCO3)CC1)N1CCN(Cc2ccccc2)CC1	PHOSPHO1 inh 64 (no result: HSF1 activator, HSF1 inhib, Hep lipid drop)
Cc1ccc(N(CC(=O)NC(C)c2ccccc2)S(=O)(=O)c2cccs2)cc1 (configuration not stated)	none
Cc1c(C(=O)/C=C/c2cccs2)oc2ccc(F)cc12	HSF1 activator 106
Cc1cccc(C(=O)NCC(=O)OCC(=O)c2cc(C)n(CC3CCCO3)c2C)c1 (configuration not stated)	none
Cc1cc(SCC(=O)c2ccc(O)c(O)c2)n2nc(C)c(-c3ccccc3)c2n1	none
CCn1c(C)c(C(C)=O)c(N2CCN(c3cccc(Cl)c3)CC2)nc1=S	PHOSPHO1 inh 76
Nn1c(SC/C=C/c2ccccc2)nnc1-c1ccccn1	PHOSPHO1 inh 84 (no result: Hep lipid drop)
Cc1nnc(SCC(=O)Nc2ccc(N3CCOCC3)cc2)n1-c1ccccc1	PHOSPHO1 inh 64 (no result: Hep lipid drop)
Cc1oc2ccc(Br)cc2c(=O)c1-c1nn[nH]n1	none
COc1ccc2nc(NC(=O)CSc3nc(C)cc(=O)[nH]3)sc2c1	PHOSPHO1 inh 74
c1ccc(-c2nc3nonc3nc2-c2ccccc2)cc1	PHOSPHO1 inh 67 (no result: Hep lipid drop)
Cc1nn(Cc2ccccc2)c(C)c1NC(=O)c1noc2c1CCc1ccccc1-2	HSF1 inhib -67 (no result: Hep lipid drop)
COc1ccc2oc3cc(C)[n+]([O-])c(-c4ccc(C)cc4)c3c2c1	none
C=CCc1cccc(CNc2nc3ccccc3n2C)c1O	none
CCCCOc1ccc2c(c1)C(=O)c1cc(O)ccc1-2	HSF1 activator 64
CCOC(=O)COc1ccc2ccccc2c1/C=C/[N+](=O)[O-]	HSF1 activator 177
CC(C)c1ccc(/C=C/C(=O)n2nnc3ccccc32)cc1	HSF1 activator 83
Cn1c(CNc2ccc(Br)cc2)nc2ccccc21	HSF1 activator 115
Cc1ccc(-c2c(C)sc3nc[nH]c(=O)c23)cc1C	none
Cc1cc(NC(=O)c2ccc3nc(C)sc3c2)no1	HSF1 inhib -66.9
CCOc1ccccc1C(=O)N1CCN(c2cccc(Cl)c2)CC1	Hep lipid drop inconclusive, CHT allo act 12
Brc1cccc(C=Nc2cccc3ncccc23)c1	none (no result: Hep lipid drop, PHOSPHO1 inh)
O=C(CSc1nc2ccccc2c(=O)[nH]1)Nc1ccccc1O	none
CN(C)S(=O)(=O)n1cc(/C=C(\NC(=O)c2ccccc2Cl)C(=O)NCCCN2CCOCC2)c2ccccc21	none
Cc1ccc(-c2c3c(=O)n(C)c(=O)n(C)c3cn2Cc2ccccc2)cc1	none
C=CCC1c2cccc(C(=O)O)c2C(=O)N1c1ccc(F)cc1 (configuration not stated)	none
CCOc1ccc(N(C(=O)c2snc(C(N)=O)c2N)C(C(=O)NC2CCCC2)C(C)C)cc1 (configuration not stated)	none
CC(C)(C)c1nc(S(=O)(=O)c2ccc(Cl)cc2)c(N2CCOCC2)o1	PHOSPHO1 inh 63
O=C(N/N=C/c1cccnc1)c1ccc2c(c1)OCCO2	HSF1 inhib -63
COc1ccc(Cc2c3cc(OC)c(OC)cc3cc[n+]2C)cc1OC	CHT allo act 12.1
C[C@H](NC(=O)OCc1ccccc1)c1nnc([C@H](C)NC(=O)OCc2ccccc2)o1	none
O=C(NC1=NCCS1)c1ccc(Br)s1	none
CC1CCN(C(=O)CSc2nncn2-c2ccccn2)CC1	PHOSPHO1 inh 74 (no result: Hep lipid drop)
CCOCCn1c(=O)c2c(nc3n2CCCN3Cc2ccccc2)n(C)c1=O	none
NNC(=O)c1ccc(Cn2cc(Br)cn2)o1	none
CSc1ccccc1C(=O)NC1CCCC1	PHOSPHO1 inh 70
O=C(O)COc1ccc(/C=N/NC(=O)c2ccccc2Br)cc1	HSF1 inhib -67
Cc1ccc(NC(=O)C(=Cc2ccc(C(=O)O)cc2)C(=O)Nc2ccc(C)cc2C)c(C)c1	HSF1 activator 555
O=C(CCC1CCCNC1)c1ccccc1 (configuration not stated)	HSF1 inhib -70
CCOC(=O)c1cnc2c(c(C)nn2-c2ccc(C)cc2)c1Cl	none (no result: CHT allo act, CHT inh)
COC(=O)c1ccc(-c2nc3ccccc3[nH]2)cc1	HSF1 activator 61
CSc1ccccc1NC(=O)C(=O)c1c[nH]c2ccccc12	HSF1 activator 62
Cc1cc(C)c(S(=O)(=O)N(C)CC(=O)NCc2cccnc2)c(C)c1	none
COc1ccccc1NC(=O)CN1CCN(CC(=O)Nc2ccccc2Cl)CC1	HSF1 activator 242.6
Clc1ccc(-c2cc(CSc3cccc(Cl)c3)on2)cc1	none (no result: Hep lipid drop)
Cc1cccc(NC(=O)c2oc3c(c2C)C(=O)CC(C)(C)C3)n1	none
C/C(=N\NC(=O)c1csc(C)c1C)c1ccco1	HSF1 activator 63.3
Cc1cc(Sc2nc(N)ncc2[N+](=O)[O-])ncn1	none
COc1ccc(C2CC(C(F)(F)F)n3nc(C(=O)O)cc3N2)cc1OC (configuration not stated)	none (no result: Hep lipid drop)
O=C(c1ccc(F)cc1)c1ccc(N2CCCCC2)cc1	HSF1 activator 64
Cn1c(=O)c2ncn(CC(=O)N/N=C/C=C/c3ccccc3)c2n(C)c1=O	HSF1 activator 60
C#CC[N+]1(CC#Cc2ccccc2)CCCC1	none (no result: Hep lipid drop)
Cc1cc(N=NC(=O)c2ccccc2O)c2ccccc2c1O	HSF1 activator 77, PHOSPHO1 inh 70
Cc1ccc(N2C(=O)CC(NNC(=O)c3cccc(S(=O)(=O)N4CCCC4)c3)C2=O)cc1 (configuration not stated)	none
O=C(COC(=O)c1ccccc1SCC(=O)N1CCCC1)NC1CCS(=O)(=O)C1 (configuration not stated)	HSF1 inhib -71 (no result: Hep lipid drop, PHOSPHO1 inh)
Cc1ccc(C(=O)n2nnc3ccccc32)cc1	none (no result: Hep lipid drop, PHOSPHO1 inh)
Cc1cc(Cl)ccc1OCC(=O)Nc1ccccc1C(=O)N1CCOCC1	PHOSPHO1 inh 61
COc1cccc(-n2c(SCC(N)=O)nc3ccccc3c2=O)c1	none
CCN(CC)S(=O)(=O)c1ccc(Cl)c(C(=O)Nc2nncs2)c1	none
Cc1ccsc1C(=O)NNC(=O)c1ccc(NS(=O)(=O)c2cccs2)cc1	none (no result: Hep lipid drop, PHOSPHO1 inh)
O=S(=O)(Nc1nc2ccccc2[nH]1)c1ccccc1	none (no result: Hep lipid drop)
